Measured values as given in ChEMBL document CHEMBL1149664, “Anthranilamide inhibitors of factor Xa” (2007).

Columns and labels:
[1] = molecular target: Coagulation factor X (Homo sapiens) (UniProt P00742); assay: Inhibition of human factor 10a
Method in brief: (§1)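 Values are reported as an apparent association constant (Kassoc) between enzyme and inhibitor, in 10^6 L/mol.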

[2] = test system: Plasma; assay: Anticoagulant potency in human citreated plasma assessed as concentration required to double activated partial thromboplastin time; assay type: functional
[3] = molecular target: Prothrombin (Homo sapiens) (UniProt P00734); assay: Inhibition of human factor 2a; method in brief: as §1
[4] = test system: Plasma; assay: Anticoagulant potency in human citreated plasma assessed as concentration required to double prothrombin time; assay type: functional

Sequence of Coagulation factor X (Homo sapiens) (P00742 41-179 limits assumed): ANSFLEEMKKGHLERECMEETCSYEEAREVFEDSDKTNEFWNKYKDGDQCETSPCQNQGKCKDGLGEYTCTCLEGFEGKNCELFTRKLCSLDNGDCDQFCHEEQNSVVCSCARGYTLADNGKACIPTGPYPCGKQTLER
Sequence of Coagulation factor X (Homo sapiens) (P00742 235-488 limits assumed): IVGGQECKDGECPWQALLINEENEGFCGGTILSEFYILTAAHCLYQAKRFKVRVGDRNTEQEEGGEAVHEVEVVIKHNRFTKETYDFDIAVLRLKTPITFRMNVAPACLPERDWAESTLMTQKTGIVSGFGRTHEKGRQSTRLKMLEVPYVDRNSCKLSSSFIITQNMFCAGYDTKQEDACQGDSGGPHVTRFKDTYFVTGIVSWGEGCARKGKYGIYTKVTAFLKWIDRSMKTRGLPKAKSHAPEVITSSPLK

Structure (SMILES) | Kapp [1] | Activity [2] [µM] | Kapp [3] | Activity [4] [µM]
NCCCOc1cc(N2CCSCC2)ccc1C(=O)Nc1ccccc1C(=O)Nc1ccc(Cl)cn1 | 709 10^6L/mol | 0.69 | 17 10^6L/mol | 0.61
CN1CCN(c2ccc(C(=O)Nc3ccccc3C(=O)Nc3ccc(Cl)cn3)c(OCCCN)c2)CC1 | 82 10^6L/mol | – | 2 10^6L/mol | –
CC(C)(C)c1ccc(C(=O)Nc2ccccc2C(=O)Nc2ccc(Cl)cn2)c(OC2CCN(Cc3ncc[nH]3)CC2)c1 | 2160 10^6L/mol | 1.8 | 54 10^6L/mol | 2.6
CC(C)(C)c1ccc(C(=O)Nc2ccccc2C(=O)Nc2ccc(Cl)cn2)c(OC2CCN(CC3CC3)CC2)c1 | 1370 10^6L/mol | 2.4 | 37 10^6L/mol | 2.5
CC(C)(C)c1ccc(C(=O)Nc2ccccc2C(=O)Nc2ccc(Cl)cn2)c(OC2CCN(Cc3ccsc3)CC2)c1 | 450 10^6L/mol | 14.8 | 23 10^6L/mol | 20
COCCN1CCC(Oc2cc(C(C)(C)C)ccc2C(=O)Nc2ccccc2C(=O)Nc2ccc(Cl)cn2)CC1 | 3080 10^6L/mol | 2.1 | 24 10^6L/mol | 2.1
CC(C)(C)OC(=O)NCCCOc1cc(C(C)(C)C)ccc1C(=O)Nc1ccccc1C(=O)Nc1ccc(Cl)cn1 | 54 10^6L/mol | >70 | 0.2 10^6L/mol | >70
NCCCOc1cc(N2CCCC2)ccc1C(=O)Nc1ccccc1C(=O)Nc1ccc(Cl)cn1 | 3010 10^6L/mol | 0.41 | 40 10^6L/mol | 0.41
CC(C)(C)c1ccc(C(=O)Nc2ccccc2C(=O)Nc2ccc(Cl)cn2)c(OCC2CCCCN2)c1 (stereo not drawn) | 219 10^6L/mol | 1.4 | 67 10^6L/mol | 1.4
CC(C)(C)c1ccc(C(=O)Nc2ccccc2C(=O)Nc2ccc(Cl)cn2)c(OCCCN)c1 | 1440 10^6L/mol | 0.85 | 152 10^6L/mol | 0.79
CC(C)(C)c1ccc(C(=O)Nc2ccccc2C(=O)Nc2ccc(Cl)cn2)c(O)c1 | 23 10^6L/mol | >100 | 0.02 10^6L/mol | >100
CC(C)(C)c1ccc(C(=O)Nc2ccccc2C(=O)Nc2ccc(Cl)cn2)c(OC2CCN(C(=S)NCc3cccnc3)CC2)c1 | 733 10^6L/mol | 13.4 | 34 10^6L/mol | 21.8
CC(C)(C)OC(=O)N1CCC(Oc2cc(C(C)(C)C)ccc2C(=O)Nc2ccccc2C(=O)Nc2ccc(Cl)cn2)CC1 | 69 10^6L/mol | 55 | 6 10^6L/mol | 64
CN(C)CCCNC(=S)N1CCC(Oc2cc(C(C)(C)C)ccc2C(=O)Nc2ccccc2C(=O)Nc2ccc(Cl)cn2)CC1 | 170 10^6L/mol | 2.9 | 145 10^6L/mol | 2.9
NCCCOc1cc(N2CCCCC2)ccc1C(=O)Nc1ccccc1C(=O)Nc1ccc(Cl)cn1 | 323 10^6L/mol | 1 | 17 10^6L/mol | 0.93
COc1ccc(NC(=O)c2ccccc2NC(=O)c2ccc(C(C)C)cc2)cc1 | 7 10^6L/mol | – | – | –
CCCN1CCC(Oc2cc(C(C)(C)C)ccc2C(=O)Nc2ccccc2C(=O)Nc2ccc(Cl)cn2)CC1 | 1940 10^6L/mol | 3.1 | 30 10^6L/mol | 3.3
CC(C)(C)c1ccc(C(=O)Nc2ccccc2C(=O)Nc2ccc(Cl)cn2)c(OC2CCN(C(=O)Nc3ccccc3F)CC2)c1 | 307 10^6L/mol | 21.5 | 27 10^6L/mol | 30.2
CN1CCCN(c2ccc(C(=O)Nc3ccccc3C(=O)Nc3ccc(Cl)cn3)c(OCCCN)c2)CC1 | 8970 10^6L/mol | 0.1 | 24 10^6L/mol | –
CN1CCC(Oc2cc(C(C)(C)C)ccc2C(=O)Nc2ccccc2C(=O)Nc2ccc(Cl)cn2)CC1 | 1630 10^6L/mol | 0.93 | 61 10^6L/mol | 1.1

Structure (SMILES) | Kapp [1] | Activity [2] [µM] | Kapp [3] | Activity [4] [µM]
CC(C)(C)c1ccc(C(=O)Nc2ccccc2C(=O)Nc2ccc(Cl)cc2)cc1 | 0.5 10^6L/mol | – | – | –
CC(C)(C)c1ccc(C(=O)Nc2ccccc2C(=O)Nc2ccc(Cl)cn2)c(OC2CCNCC2)c1 | 1110 10^6L/mol | 0.85 | 114 10^6L/mol | 0.88
Cn1nccc1C(=O)N1CCC(Oc2cc(C(C)(C)C)ccc2C(=O)Nc2ccccc2C(=O)Nc2ccc(Cl)cn2)CC1 | 513 10^6L/mol | 5.7 | 21 10^6L/mol | 7.6
CC(C)(C)OC(=O)N1CCCCC1COc1cc(C(C)(C)C)ccc1C(=O)Nc1ccccc1C(=O)Nc1ccc(Cl)cn1 (stereo not drawn) | 3.1 10^6L/mol | >70 | 3.9 10^6L/mol | >70
NCCCOc1cc(N2CCOCC2)ccc1C(=O)Nc1ccccc1C(=O)Nc1ccc(Cl)cn1 | 516 10^6L/mol | 0.26 | 5.8 10^6L/mol | 0.34
NCCCOc1cc(N2CCCCCC2)ccc1C(=O)Nc1ccccc1C(=O)Nc1ccc(Cl)cn1 | 130 10^6L/mol | 3.1 | 25 10^6L/mol | 2.7
CN(C)CC(=O)N1CCC(Oc2cc(C(C)(C)C)ccc2C(=O)Nc2ccccc2C(=O)Nc2ccc(Cl)cn2)CC1 | 176 10^6L/mol | – | 60 10^6L/mol | –
CC(C)(C)c1ccc(C(=O)Nc2ccccc2C(=O)Nc2ccc(Cl)cn2)c(OC2CCN(Cc3ccccc3)CC2)c1 | 488 10^6L/mol | 28.1 | 20 10^6L/mol | 44.6
COc1ccc(NC(=O)c2ccccc2NC(=O)c2ccc(C(C)(C)C)cc2)cc1 | 5 10^6L/mol | – | – | –
CC(C)(C)c1ccc(C(=O)Nc2ccccc2C(=O)Nc2ccc(Cl)cn2)c(OC2CCN(C(=O)CCC(=O)O)CC2)c1 | 714 10^6L/mol | 6.1 | 4 10^6L/mol | 5.3
CC(C)(CNC(=O)OC(C)(C)C)COc1cc(C(C)(C)C)ccc1C(=O)Nc1ccccc1C(=O)Nc1ccc(Cl)cn1 | 2.9 10^6L/mol | >70 | 0.14 10^6L/mol | >70
CC(C)(CN)COc1cc(C(C)(C)C)ccc1C(=O)Nc1ccccc1C(=O)Nc1ccc(Cl)cn1 | 76 10^6L/mol | 2 | 1100 10^6L/mol | 1.6
CC(C)N1CCC(Oc2cc(C(C)(C)C)ccc2C(=O)Nc2ccccc2C(=O)Nc2ccc(Cl)cn2)CC1 | 3440 10^6L/mol | 1.2 | 25 10^6L/mol | 1.8
NCCCOc1cc(N2CC[C@@H](N)C2)ccc1C(=O)Nc1ccccc1C(=O)Nc1ccc(Cl)cn1 | 874 10^6L/mol | 0.4 | 7.3 10^6L/mol | 0.45
COc1ccc(C(=O)Nc2ccccc2C(=O)Nc2ccc(C(C)(C)C)cc2)cc1 | 0.03 10^6L/mol | – | – | –
CC(C)(C)c1ccc(C(=O)Nc2ccccc2C(=O)Nc2ccc(Cl)cn2)c(OC2CCN(Cc3ccccc3C(=O)O)CC2)c1 | 1160 10^6L/mol | 0.57 | 72 10^6L/mol | 1
CC(C)(C)c1ccc(C(=O)Nc2ccccc2C(=O)Nc2ccc(Cl)cn2)cc1 | 42 10^6L/mol | – | – | –
COc1ccc(NC(=O)c2ccccc2NC(=O)c2ccc(OC)cc2)cc1 | 1 10^6L/mol | – | – | –
CC(C)(C)c1ccc(C(=O)Nc2ccccc2C(=O)Nc2ccc(Cl)cn2)c(OC2CCN(C(=O)Cn3cnnn3)CC2)c1 | 448 10^6L/mol | 8 | 134 10^6L/mol | 10
